16 molecules from ChEMBL document CHEMBL4308887, “Synthesis and biological evaluation of clovamide analogues with catechol functionality as potent Parkinson's disease agents in vitro and in vivo” (Bioorg Med Chem Lett, 2019) can be followed below.

Experiment [1] has as its system SH-SY5Y. As to the kind of experiment: Neuroprotection against H2O2-induced cell death in human SH-SY5Y cells at 100 uM preincubated for 6 hrs followed by H2O2 addition and measured after 24 hrs by MTT assay relative to control. It counts as functional. The gist of the method:
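Human SH-SY5Y neuroblastoma cells pretreated with compound at 100 μM for 6 h, then exposed to 600 μM H₂O₂ for 24 h; viability read by MTT and expressed as protection rate relative to untreated control. DMSO below 0.1% in all groups. Primary single-concentration screen; three independent experiments.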
A general note: Formazan colour is commonly taken as a measure of viable cells.

Experiment [2] has as its system SH-SY5Y. Description: Neuroprotection against H2O2-induced cell death in human SH-SY5Y cells preincubated for 6 hrs followed by H2O2 addition and measured after 24 hrs by MTT assay. It counts as functional, cell-based. The method, boiled down: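 Primary screen at 100 μM, then dose-response. SH-SY5Y cells pretreated, then exposed to 600 μM H₂O₂ (the level chosen from a 100–1000 μM, 24 h viability titration). EC₅₀ is the concentration giving 50% of maximal effect. N-acetyl-L-cysteine served as positive control. DMSO below 0.1%. Mean ± S.E.M. of three experiments.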

As for `COC(=O)[C@H](Cc1ccccc1)NC(=O)/C=C/c1ccc(O)cc1`, the Activity in the experiment on SH-SY5Y [1] is less than 50%.
In turn, `COC(=O)[C@H](Cc1ccc(O)cc1)NC(=O)/C=C/c1ccc(O)c(O)c1` displayed an Activity in the experiment with SH-SY5Y [1] greater than 50%. It took 11.3 µM to reach a half-maximal effect with SH-SY5Y [2] (EC50).
In turn, `COC(=O)[C@H](Cc1ccc(O)cc1)NC(=O)/C=C/c1ccc(O)cc1` displayed an Activity with SH-SY5Y [1] of less than 50%.
Molecule `COC(=O)[C@H](Cc1ccccc1)NC(=O)/C=C/c1ccccc1` came in with an Activity in the experiment with SH-SY5Y [1] of less than 50%.
Molecule `COC(=O)[C@H](Cc1ccc(O)cc1)NC(=O)/C=C/c1ccccc1` returned an Activity with SH-SY5Y [1] of less than 50%.
In turn, `COC(=O)[C@H](Cc1ccc(O)c(O)c1)NC(=O)/C=C/c1ccc(O)cc1` yielded an Activity in the experiment with SH-SY5Y [1] greater than 50%. The EC50 (in general, the concentration giving half of the maximal effect) with SH-SY5Y [2] worked out at 19.1 µM.
Regarding `COC(=O)[C@H](Cc1ccc(O)c(O)c1)NC(=O)/C=C/c1ccc(O)c(OC)c1`, in the experiment with SH-SY5Y [1], the Activity was greater than 50%. In the experiment with SH-SY5Y [2], this molecule displayed an EC50 of 23.8 µM.
For `COC(=O)[C@H](Cc1ccccc1)NC(=O)/C=C/c1ccc(O)c(OC)c1`, in the experiment with SH-SY5Y [1], the Activity is less than 50%.
Still for that read-out and setting: the same measure for `COC(=O)[C@H](Cc1ccc(O)cc1)NC(=O)/C=C/c1cccc(O)c1`: less than 50%.
On the same count and under the same terms, the same measure for `COC(=O)[C@H](Cc1ccccc1)NC(=O)/C=C/c1cccc(O)c1`: less than 50%.
In the experiment with SH-SY5Y [1], `COC(=O)[C@H](Cc1ccc(O)cc1)NC(=O)/C=C/c1cccc(OC)c1` came in with an Activity of less than 50%.
Regarding `COC(=O)[C@H](Cc1ccc(O)c(O)c1)NC(=O)/C=C/c1cccc(O)c1`, in the experiment on SH-SY5Y [1], the Activity is given as greater than 50%. In addition, in the experiment on SH-SY5Y [2], the EC50 stood at 17.5 µM.
`CC(=O)N[C@@H](CS)C(=O)O` [ACETYLCYSTEINE]: a half-maximal effect in the experiment on SH-SY5Y [2] (EC50) was put at 1680 µM.
Still for that read-out and setting: as for `O=C(O)/C=C/c1ccc(O)c(O)c1` [CAFFEIC ACID], the figure is 33.8 µM.
In the experiment with SH-SY5Y [1], `COC(=O)[C@H](Cc1ccc(O)c(O)c1)NC(=O)/C=C/c1ccc(O)c(O)c1` [N-CAFFEOYL-DOPA METHYL ESTER] gave an Activity greater than 50%. In the experiment on SH-SY5Y [2], this molecule registered a concentration giving a half-maximal response (EC50) of 15.6 µM.
The corresponding values for `COC(=O)[C@H](Cc1ccc(O)c(O)c1)NC(=O)/C=C/c1ccccc1` [N-CINNAMOYL-DOPA METHYL ESTER] are greater than 50% and 14.3 µM.
